Reference: ChEMBL document CHEMBL5247578, “Effective synthesis of benzimidazoles-imidazo[1,2-a]pyrazine conjugates: A comparative study of mono-and bis-benzimidazoles for antitumor activity” (Eur J Med Chem, 2019)

How the values were obtained:
[1] = test system: Calf thymus DNA; test: Binding affinity to calf thymus DNA assessed as binding constant at temperature of 298 K by Stern-Volmer quenching plot based fluorescence spectroscopic method; format: nucleic-acid assay; conditions: Bos taurus
[2] = test system: Calf thymus DNA; test: Binding affinity to calf thymus DNA assessed as quenching constant at temperature of 298 K by fluorescence spectroscopic method; format: nucleic-acid assay; conditions: Bos taurus
[3] = test system: PC-3; test: Antiproliferative activity against human PC-3 cells assessed as cell growth at 0.00000001 M incubated for 48 hrs by SRB assay relative to control; format: functional; conditions: dose 10 nM, read-out: Activity
[4] = test system: UO-31; test: Antiproliferative activity against human UO-31 cells assessed as cell growth at 0.00000001 M incubated for 48 hrs by SRB assay relative to control; format: functional; conditions: dose 10 nM, read-out: Activity
[5] = test system: A498; test: Antiproliferative activity against human A498 cells assessed as cell growth at 0.00000001 M incubated for 48 hrs by SRB assay relative to control; format: functional; conditions: dose 10 nM, read-out: Activity
In short: (§1)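 NCI-60 five-dose screen over 10^-4–10^-8 M (10-fold dilutions). Cells grown in RPMI 1640 with 5% FBS and 2 mM L-glutamine, seeded at 5,000–40,000 cells/well and preincubated 24 h. Drug from DMSO stock, 48 h at 37 °C, 5% CO2. Adherent cells TCA-fixed and stained with 0.4% SRB; A515 read. Percent growth = (Ti−Tz)/(C−Tz)×100, or (Ti−Tz)/Tz×100 when Ti<Tz.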

[6] = test system: OVCAR-8; test: Antiproliferative activity against human OVCAR-8 cells assessed as cell growth at 0.00000001 M incubated for 48 hrs by SRB assay relative to control; format: functional; conditions: dose 10 nM, read-out: Activity
[7] = test system: SK-MEL-5; test: Antiproliferative activity against human SK-MEL-5 cells assessed as cell growth at 0.00000001 M incubated for 48 hrs by SRB assay relative to control; format: functional; conditions: dose 10 nM, read-out: Activity
[8] = test system: HL-60; test: Antiproliferative activity against human HL-60 cells assessed as cell growth at 0.00000001 M incubated for 48 hrs by SRB assay relative to control; format: functional; conditions: dose 10 nM, read-out: Activity
In short: (§2)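 NCI-60 five-dose screen (10^-4 to 10^-8 M). Cells grown in RPMI 1640 with 5% FBS and 2 mM L-glutamine, plated at 5,000-40,000 cells/well and preincubated 24 h. Drug given from DMSO stock, then 48 h at 37 °C, 5% CO2. For adherent lines, cells fixed with cold TCA, SRB-stained and read at 515 nm. Percent growth taken against time-zero and untreated control.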

[9] = test system: SF-295; test: Antiproliferative activity against human SF-295 cells assessed as cell growth at 0.00000001 M incubated for 48 hrs by SRB assay relative to control; format: functional; conditions: dose 10 nM, read-out: Activity
[10] = test system: TK-10; test: Antiproliferative activity against human TK-10 cells assessed as cell growth inhibition by measuring lethal concentration incubated for 48 hrs by sulforhodamine B assay; format: functional; conditions: read-out: LC50 (the source's name)
In short: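 NCI-60 five-dose screen (10^-4 to 10^-8 M, 10-fold dilutions; DMSO stocks). Cells in RPMI 1640 with 5% FBS and 2 mM L-glutamine, preincubated 24 h, then exposed 48 h at 37 °C, 5% CO2. Fixed with cold TCA, stained with 0.4% SRB, absorbance read at 515 nm. Time-zero plates used as reference. LC50 taken from [(Ti-Tz)/Tz]×100 […].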

[11] = test system: DU-145; test: Growth inhibition against human DU-145 cells incubated for 48 hrs by sulforhodamine B assay; format: functional
[12] = test system: PC-3; test: Growth inhibition against human PC-3 cells incubated for 48 hrs by sulforhodamine B assay; format: functional
[13] = test system: SF-539; test: Growth inhibition against human SF-539 cells incubated for 48 hrs by sulforhodamine B assay; format: functional
[14] = test system: MDA-MB-468; test: Antiproliferative activity against human MDA-MB-468 cells assessed as cell growth at 0.00000001 M incubated for 48 hrs by SRB assay relative to control; format: functional; conditions: dose 10 nM, read-out: Activity
[15] = test system: KM12; test: Antiproliferative activity against human KM12 cells assessed as cell growth at 0.0000001 M incubated for 48 hrs by SRB assay relative to control; format: functional; conditions: dose 100 nM, read-out: Activity
[16] = test system: SF-268; test: Antiproliferative activity against human SF-268 cells assessed as cell growth at 0.0000001 M incubated for 48 hrs by SRB assay relative to control; format: functional; conditions: dose 100 nM, read-out: Activity
[17] = test system: LOX IMVI; test: Antiproliferative activity against human LOX IMVI cells assessed as cell growth at 0.0000001 M incubated for 48 hrs by SRB assay relative to control; format: functional; conditions: dose 100 nM, read-out: Activity
[18] = test system: M14; test: Antiproliferative activity against human M14 cells assessed as cell growth at 0.0000001 M incubated for 48 hrs by SRB assay relative to control; format: functional; conditions: dose 100 nM, read-out: Activity
[19] = test system: MDA-MB-231; test: Antiproliferative activity against human MDA-MB-231 cells assessed as cell growth at 0.0000001 M incubated for 48 hrs by SRB assay relative to control; format: functional; conditions: dose 100 nM, read-out: Activity
[20] = test system: HCC 2998; test: Antiproliferative activity against human HCC 2998 cells assessed as cell growth at 0.000001 M incubated for 48 hrs by SRB assay relative to control; format: functional; conditions: read-out: Activity; in short: as §2
[21] = test system: MDA-MB-435; test: Antiproliferative activity against human MDA-MB-435 cells assessed as cell growth at 0.000001 M incubated for 48 hrs by SRB assay relative to control; format: functional; conditions: read-out: Activity
[22] = test system: RXF 393; test: Antiproliferative activity against human RXF 393 cells assessed as cell growth at 0.000001 M incubated for 48 hrs by SRB assay relative to control; format: functional; conditions: read-out: Activity
[23] = test system: PC-3; test: Antiproliferative activity against human PC-3 cells assessed as cell growth at 0.000001 M incubated for 48 hrs by SRB assay relative to control; format: functional; conditions: read-out: Activity
[24] = test system: MDA-MB-468; test: Antiproliferative activity against human MDA-MB-468 cells assessed as cell growth at 0.000001 M incubated for 48 hrs by SRB assay relative to control; format: functional; conditions: read-out: Activity
[25] = test system: HOP-92; test: Antiproliferative activity against human HOP-92 cells assessed as cell growth at 0.00001 M incubated for 48 hrs by SRB assay relative to control; format: functional; conditions: read-out: Activity; in short: as §2
[26] = test system: Hs-578T; test: Antiproliferative activity against human Hs-578T cells assessed as cell growth at 0.00001 M incubated for 48 hrs by SRB assay relative to control; format: functional; conditions: read-out: Activity
In short: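 NCI-60 five-dose mode, 10^-4 to 10^-8 M in 10-fold steps. RPMI 1640, 5% FBS, 2 mM L-glutamine; 24 h preincubation, then 48 h drug exposure at 37 °C. Stocks in DMSO at 400× the top concentration, diluted in medium with gentamicin. TCA fixation, SRB staining, absorbance at 515 nm. Percent growth from time-zero (Tz), control (C) and test (Ti) readings.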

[27] = test system: HCT-116; test: Antiproliferative activity against human HCT-116 cells assessed as cell growth at 0.0001 M incubated for 48 hrs by SRB assay relative to control; format: functional; conditions: read-out: Activity; in short: as §2
[28] = test system: SNB-75; test: Antiproliferative activity against human SNB-75 cells assessed as cell growth at 0.0001 M incubated for 48 hrs by SRB assay relative to control; format: functional; conditions: read-out: Activity
[29] = test system: CAKI-1; test: Antiproliferative activity against human CAKI-1 cells assessed as cell growth at 0.0001 M incubated for 48 hrs by SRB assay relative to control; format: functional; conditions: read-out: Activity; in short: as §1
[30] = test system: MDA-MB-468; test: Antiproliferative activity against human MDA-MB-468 cells assessed as cell growth at 0.0001 M incubated for 48 hrs by SRB assay relative to control; format: functional; conditions: read-out: Activity

Compound | Kb [1] | Kq [2] | growth at 0.01 µM [3] [%] | growth at 0.01 µM [4] [%] | growth at 0.01 µM [5] [%] | growth at 0.01 µM [6] [%] | growth at 0.01 µM [7] [%] | growth at 0.01 µM [8] [%] | growth at 0.01 µM [9] [%] | CC50 [10] [nM] | GI50 [11] [nM] | GI50 [12] [nM] | GI50 [13] [nM] | growth at 0.01 µM [14] [%] | growth at 0.1 µM [15] [%] | growth at 0.1 µM [16] [%] | growth at 0.1 µM [17] [%] | growth at 0.1 µM [18] [%] | growth at 0.1 µM [19] [%] | growth at 1 µM [20] [%] | further results
COc1ccc(-c2cn3ccnc3c(-c3ccc4ncn(C5CCCCC5)c4c3)n2)cc1 | 36.5 10^4/M | 4.65 10^12/M/s | 96 | 91 | 100 | 105 | 98 | 97 | 87 | > 100000 | 1070 | 621 | 569 | 93 | 99 | 92 | 92 | 95 | 101 | 86 | growth at 1 µM [21]: 7%; growth at 1 µM [22]: 57%; growth at 1 µM [23]: 37%; growth at 1 µM [24]: 47%; growth at 10 µM [25]: 2%; growth at 10 µM [26]: 6%; growth at 100 µM [27]: -29%; growth at 100 µM [28]: 11%; growth at 100 µM [29]: 26%; growth at 100 µM [30]: 10%
c1ccc(Cn2cnc3ccc(-c4nc(-c5ccc6c(c5)ncn6C5CCCCC5)cn5ccnc45)cc32)cc1 | 9.58 10^4/M | 1.19 10^12/M/s | 95 | 91 | 95 | 106 | 101 | 104 | 91 | > 100000 | 3040 | 1970 | 1060 | 100 | 98 | 94 | 94 | 91 | 98 | 105 | growth at 1 µM [21]: 92%; growth at 1 µM [22]: 62%; growth at 1 µM [23]: 75%; growth at 1 µM [24]: 89%; growth at 10 µM [25]: -90%; growth at 10 µM [26]: 1%; growth at 100 µM [27]: -33%; growth at 100 µM [28]: -47%; growth at 100 µM [29]: 23%; growth at 100 µM [30]: -7%
